Laboratory results: ChEMBL document CHEMBL3259770, “Structure-activity relationship studies of the tricyclic indoline resistance-modifying agent” (J Med Chem, 2014)
Values after ≈ are worked out from the molar mass of the structure shown.

tested on: Staphylococcus aureus; experiment: Antibacterial activity against methicillin-resistant Staphylococcus aureus ATCC BAA-44 after overnight incubation by broth microdilution assay in presence of 4 ug/ml amoxicillin and 2 ug/ml clavulanic acid; type: functional
In short: (§1)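 Resensitization screen: compound from a 5 mg/mL DMSO stock, 2-fold serially diluted in MHB from 32 μg/mL final. Antibiotic was held at its CLSI-susceptible level: amoxicillin/clavulanic acid 4/2 μg/mL, cefazolin 8 μg/mL, meropenem 4 μg/mL. Final MRSA inoculum OD600 0.001, overnight at 37 °C with shaking. MRC was the concentration giving no visible overnight growth.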

In the case of `C=C1CCC[C@@H]2Nc3ccc(Br)cc3[C@]12CCN(S(=O)(=O)c1ccc(Cl)cc1)S(=O)(=O)c1ccc(Cl)cc1`, the MRC is reported as over 32 µg/mL.
Work on `C=C1CCC[C@@H]2Nc3ccc(Br)cc3[C@]12CCNC(=O)C(F)(F)F` yielded an MRC of over 32 µg/mL.
Molecule `C=C1CCC[C@@H]2N(C(=O)c3ccc(Cl)cc3)c3ccc(Br)cc3[C@]12CCNS(=O)(=O)c1ccc(Cl)cc1` has an MRC of over 32 µg/mL.
Work on `C=C1CCC[C@@H]2Nc3c(ccc4ccccc34)[C@]12CCNS(=O)(=O)c1ccc(Cl)cc1` yielded an MRC of over 32 µg/mL.
`C=C1CCC[C@@H]2Nc3ccc(Br)cc3[C@]12CCNS(=O)(=O)c1ccc(C)cc1` showed an MRC of over 32 µg/mL.
`C=C1CCC[C@@H]2Nc3c(F)cc(Br)cc3[C@]12CCN` gave an MRC of over 32 µg/mL.
`C=C1CCC[C@@H]2Nc3c(Br)cccc3[C@]12CCNS(=O)(=O)c1ccc(Cl)cc1` gave an MRC of over 32 µg/mL.

Going from `C=C1CCC[C@@H]2Nc3ccccc3[C@]12CCNS(=O)(=O)c1ccc(Cl)cc1` to `C=C1CCC[C@@H]2Nc3ccc(Cl)cc3[C@]12CCNS(=O)(=O)c1ccc(Cl)cc1`, the MRC falls from 16 µg/mL to 8 µg/mL (2-fold).

`C=C1CCC[C@@H]2Nc3ccc(Br)cc3[C@]12CCNS(=O)(=O)c1ccc(Br)cc1` and `C=C1CCC[C@@H]2Nc3ccc(Br)cc3[C@]12CCNS(=O)(=O)c1ccc(I)cc1` are the same in MRC: 4 µg/mL for the first, 4 µg/mL for the second.

Compared with `C=C1CCC[C@@H]2Nc3ccc(Br)cc3[C@]12CCNS(=O)(=O)c1ccc(Cl)c(Cl)c1`, `C=C1CCC[C@@H]2Nc3ccc(Br)cc3[C@]12CCNS(=O)(=O)c1ccc(Cl)cc1Cl` is 2-fold higher in MRC: 4 µg/mL for the first, 8 µg/mL for the second.

`C=C1CCC[C@@H]2Nc3c(F)cc(Br)cc3[C@]12CCNS(=O)(=O)c1ccc(I)cc1` and `C=C1CCC[C@@H]2Nc3c(F)cc(Br)cc3[C@]12CCNS(=O)(=O)c1ccc(F)cc1` are the same in MRC: 4 µg/mL for the first, 4 µg/mL for the second.

First: C=C1CCC[C@@H]2Nc3c(F)cc(Br)cc3[C@]12CCNS(=O)(=O)c1ccc(OC)cc1
Second: C=C1CCC[C@@H]2Nc3c(F)cc(Br)cc3[C@]12CCNS(=O)(=O)c1ccc(Cl)cc1
The MRC of the first is 4-fold higher: 8 µg/mL for the first, 2 µg/mL for the second.

Going from `C=C1CCC[C@@H]2Nc3c(F)cc(Br)cc3[C@]12CCNS(=O)(=O)c1ccc(Cl)c(Cl)c1` to `C=C1CCC[C@@H]2Nc3c(F)cc(Cl)cc3[C@]12CCNS(=O)(=O)c1ccc(Cl)cc1`, the MRC rises from 4 µg/mL to 16 µg/mL (4-fold).

`C=C1CCC[C@@H]2Nc3ccc(C)cc3[C@]12CCNS(=O)(=O)c1ccc(Cl)cc1` and `C=C1CCC[C@@H]2Nc3ccc(Br)cc3[C@]12CCNS(=O)(=O)c1ccc(N)cc1` are the same in MRC: 16 µg/mL for the first, 16 µg/mL for the second.

Work on `C=C1CCC[C@@H]2Nc3cccc(Br)c3[C@]12CCNS(=O)(=O)c1ccc(Cl)cc1` yielded an MRC of 32 µg/mL.

tested on: Staphylococcus aureus; experiment: Antibacterial activity against methicillin-resistant Staphylococcus aureus ATCC BAA-44 after overnight incubation by broth microdilution assay in presence of 8 ug/ml cefazolin; type: functional; in short: as §1

`C=C1CCC[C@@H]2Nc3ccc(Br)cc3[C@]12CCN(S(=O)(=O)c1ccc(Cl)cc1)S(=O)(=O)c1ccc(Cl)cc1` showed an MRC of over 32 µg/mL.
For `C=C1CCC[C@@H]2Nc3ccc(Br)cc3[C@]12CCNC(=O)C(F)(F)F`, the MRC was over 32 µg/mL.
In the case of `C=C1CCC[C@@H]2N(C(=O)c3ccc(Cl)cc3)c3ccc(Br)cc3[C@]12CCNS(=O)(=O)c1ccc(Cl)cc1`, the MRC is reported as over 32 µg/mL.
For `C=C1CCC[C@@H]2Nc3c(ccc4ccccc34)[C@]12CCNS(=O)(=O)c1ccc(Cl)cc1`, the MRC was over 32 µg/mL.
Molecule `C=C1CCC[C@@H]2Nc3ccc(Br)cc3[C@]12CCNS(=O)(=O)c1ccc(C)cc1` has an MRC of over 32 µg/mL.
For `C=C1CCC[C@@H]2Nc3ccc(Br)cc3[C@]12CCNS(=O)(=O)c1ccc(Cl)cc1Cl`, the MRC was over 32 µg/mL.

Going from `C=C1CCC[C@@H]2Nc3ccccc3[C@]12CCNS(=O)(=O)c1ccc(Cl)cc1` to `C=C1CCC[C@@H]2Nc3ccc(Cl)cc3[C@]12CCNS(=O)(=O)c1ccc(Cl)cc1`, the MRC falls from 16 µg/mL to 4 µg/mL (4-fold).

`C=C1CCC[C@@H]2Nc3ccc(Br)cc3[C@]12CCNS(=O)(=O)c1ccc(Br)cc1` and `C=C1CCC[C@@H]2Nc3ccc(Br)cc3[C@]12CCNS(=O)(=O)c1ccc(I)cc1` are the same in MRC: 4 µg/mL for the first, 4 µg/mL for the second.

Going from `C=C1CCC[C@@H]2Nc3ccc(Br)cc3[C@]12CCNS(=O)(=O)c1ccc(Cl)c(Cl)c1` to `C=C1CCC[C@@H]2Nc3c(F)cc(Br)cc3[C@]12CCNS(=O)(=O)c1ccc(Cl)c(Cl)c1`, the MRC rises from 2 µg/mL to 4 µg/mL (2-fold).

Compared with `C=C1CCC[C@@H]2Nc3c(F)cc(Br)cc3[C@]12CCNS(=O)(=O)c1ccc(I)cc1`, `C=C1CCC[C@@H]2Nc3c(F)cc(Br)cc3[C@]12CCNS(=O)(=O)c1ccc(F)cc1` is 2-fold higher in MRC: 2 µg/mL for the first, 4 µg/mL for the second.

`C=C1CCC[C@@H]2Nc3c(F)cc(Br)cc3[C@]12CCNS(=O)(=O)c1ccc(OC)cc1` and `C=C1CCC[C@@H]2Nc3c(F)cc(Br)cc3[C@]12CCNS(=O)(=O)c1ccc(Cl)cc1` are the same in MRC: 4 µg/mL for the first, 4 µg/mL for the second.

`C=C1CCC[C@@H]2Nc3ccc(C)cc3[C@]12CCNS(=O)(=O)c1ccc(Cl)cc1` and `C=C1CCC[C@@H]2Nc3ccc(Br)cc3[C@]12CCNS(=O)(=O)c1ccc(N)cc1` are the same in MRC: 16 µg/mL for the first, 16 µg/mL for the second.

Going from `C=C1CCC[C@@H]2Nc3c(F)cc(Br)cc3[C@]12CCN` to `C=C1CCC[C@@H]2Nc3c(F)cc(Cl)cc3[C@]12CCNS(=O)(=O)c1ccc(Cl)cc1`, the MRC falls from 32 µg/mL to 16 µg/mL (2-fold).

Going from `C=C1CCC[C@@H]2Nc3c(Br)cccc3[C@]12CCNS(=O)(=O)c1ccc(Cl)cc1` to `C=C1CCC[C@@H]2Nc3cccc(Br)c3[C@]12CCNS(=O)(=O)c1ccc(Cl)cc1`, the MRC falls from 32 µg/mL to 16 µg/mL (2-fold).

tested on: Staphylococcus aureus; experiment: Antibacterial activity against methicillin-resistant Staphylococcus aureus ATCC 33592 after overnight incubation by broth microdilution assay in presence of 4 ug/ml meropenem; type: functional; in short: as §1

`C=C1CCC[C@@H]2Nc3ccc(Br)cc3[C@]12CCN(S(=O)(=O)c1ccc(Cl)cc1)S(=O)(=O)c1ccc(Cl)cc1` showed an MRC of over 32 µg/mL.
Molecule `C=C1CCC[C@@H]2N(C(=O)c3ccc(Cl)cc3)c3ccc(Br)cc3[C@]12CCNS(=O)(=O)c1ccc(Cl)cc1` has an MRC of over 32 µg/mL.
Molecule `C=C1CCC[C@@H]2Nc3c(ccc4ccccc34)[C@]12CCNS(=O)(=O)c1ccc(Cl)cc1` has an MRC of over 32 µg/mL.
Work on `C=C1CCC[C@@H]2Nc3ccc(Br)cc3[C@]12CCNS(=O)(=O)c1ccc(C)cc1` yielded an MRC of over 32 µg/mL.

Compared with `C=C1CCC[C@@H]2Nc3ccccc3[C@]12CCNS(=O)(=O)c1ccc(Cl)cc1`, `C=C1CCC[C@@H]2Nc3ccc(Cl)cc3[C@]12CCNS(=O)(=O)c1ccc(Cl)cc1` is 2-fold lower in MRC: 16 µg/mL for the first, 8 µg/mL for the second.

First: C=C1CCC[C@@H]2Nc3ccc(Br)cc3[C@]12CCNS(=O)(=O)c1ccc(Br)cc1
Second: C=C1CCC[C@@H]2Nc3ccc(Br)cc3[C@]12CCNS(=O)(=O)c1ccc(I)cc1
The MRC of the first is 4-fold lower: 8 µg/mL for the first, 32 µg/mL for the second.

Compared with `C=C1CCC[C@@H]2Nc3ccc(Br)cc3[C@]12CCNC(=O)C(F)(F)F`, `C=C1CCC[C@@H]2Nc3ccc(Br)cc3[C@]12CCNS(=O)(=O)c1ccc(N)cc1` is 2-fold lower in MRC: 32 µg/mL for the first, 16 µg/mL for the second.

`C=C1CCC[C@@H]2Nc3ccc(Br)cc3[C@]12CCNS(=O)(=O)c1ccc(Cl)c(Cl)c1` and `C=C1CCC[C@@H]2Nc3ccc(Br)cc3[C@]12CCNS(=O)(=O)c1ccc(Cl)cc1Cl` are the same in MRC: 4 µg/mL for the first, 4 µg/mL for the second.

`C=C1CCC[C@@H]2Nc3c(F)cc(Br)cc3[C@]12CCNS(=O)(=O)c1ccc(I)cc1` and `C=C1CCC[C@@H]2Nc3c(F)cc(Br)cc3[C@]12CCNS(=O)(=O)c1ccc(F)cc1` are the same in MRC: 4 µg/mL for the first, 4 µg/mL for the second.

Going from `C=C1CCC[C@@H]2Nc3c(F)cc(Br)cc3[C@]12CCNS(=O)(=O)c1ccc(OC)cc1` to `C=C1CCC[C@@H]2Nc3c(F)cc(Br)cc3[C@]12CCNS(=O)(=O)c1ccc(Cl)cc1`, the MRC falls from 8 µg/mL to 4 µg/mL (2-fold).

First: C=C1CCC[C@@H]2Nc3c(F)cc(Br)cc3[C@]12CCNS(=O)(=O)c1ccc(Cl)c(Cl)c1
Second: C=C1CCC[C@@H]2Nc3c(F)cc(Cl)cc3[C@]12CCNS(=O)(=O)c1ccc(Cl)cc1
The MRC of the first is 8-fold lower: 4 µg/mL for the first, 32 µg/mL for the second.

Compared with `C=C1CCC[C@@H]2Nc3ccc(C)cc3[C@]12CCNS(=O)(=O)c1ccc(Cl)cc1`, `C=C1CCC[C@@H]2Nc3c(Br)cccc3[C@]12CCNS(=O)(=O)c1ccc(Cl)cc1` is 4-fold lower in MRC: 32 µg/mL for the first, 8 µg/mL for the second.

`C=C1CCC[C@@H]2Nc3c(F)cc(Br)cc3[C@]12CCN` and `C=C1CCC[C@@H]2Nc3cccc(Br)c3[C@]12CCNS(=O)(=O)c1ccc(Cl)cc1` are the same in MRC: 16 µg/mL for the first, 16 µg/mL for the second.

tested on: not listed separately; experiment: Cytotoxicity against human HeLa cells after 24 hrs by CellTiter-Glo assay; type: cell-based
In short: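 HeLa cells seeded at 20 000 cells/well in DMEM with 10% FCS and 1% penicillin/streptomycin, grown 16 h at 37 °C, 5% CO2. Medium renewed, then compound added in DMSO to final 0.5–32 μg/mL, triplicate series. After 24 h at 37 °C, plates equilibrated to room temperature and viability read by CellTiter-Glo luminescence.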

`C=C1CCC[C@@H]2Nc3ccc(Br)cc3[C@]12CCNS(=O)(=O)c1ccc(Br)cc1` and `C=C1CCC[C@@H]2Nc3ccc(Br)cc3[C@]12CCNS(=O)(=O)c1ccc(I)cc1` are within 1.5-fold of each other in GI50 at 24 h: 40 mg/L (≈ 76 µM) for the first, 33 mg/L (≈ 57.6 µM) for the second.

Going from `C=C1CCC[C@@H]2Nc3ccc(Cl)cc3[C@]12CCNS(=O)(=O)c1ccc(Cl)cc1` to `C=C1CCC[C@@H]2Nc3ccc(Br)cc3[C@]12CCNS(=O)(=O)c1ccc(Cl)c(Cl)c1`, the GI50 at 24 h falls from 35 mg/L (≈ 80 µM) to 12.8 mg/L (≈ 24.8 µM) (2.7-fold).

`C=C1CCC[C@@H]2Nc3c(F)cc(Br)cc3[C@]12CCNS(=O)(=O)c1ccc(I)cc1` and `C=C1CCC[C@@H]2Nc3c(F)cc(Br)cc3[C@]12CCNS(=O)(=O)c1ccc(F)cc1` are within 1.5-fold of each other in GI50 at 24 h: 19.6 mg/L (≈ 33.1 µM) for the first, 18.3 mg/L (≈ 37.9 µM) for the second.

Compared with `C=C1CCC[C@@H]2Nc3c(F)cc(Br)cc3[C@]12CCNS(=O)(=O)c1ccc(OC)cc1`, `C=C1CCC[C@@H]2Nc3c(F)cc(Br)cc3[C@]12CCNS(=O)(=O)c1ccc(Cl)cc1` is 2.7-fold lower in GI50 at 24 h: 49 mg/L (≈ 98.9 µM) for the first, 18.1 mg/L (≈ 36.2 µM) for the second.

Compared with `C=C1CCC[C@@H]2Nc3c(F)cc(Br)cc3[C@]12CCNS(=O)(=O)c1ccc(Cl)c(Cl)c1`, `C=C1CCC[C@@H]2Nc3c(F)cc(Br)cc3[C@]12CCN` is 1.9-fold lower in GI50 at 24 h: 31 mg/L (≈ 58 µM) for the first, 16.2 mg/L (≈ 49.8 µM) for the second.
